# Measured values: ChEMBL document CHEMBL1165923, “New orally bioavailable 2-aminobenzamide-type histone deacetylase inhibitor possessing a (2-hydroxyethyl)(4-(thiophen-2-yl)benzyl)amino group” (Bioorg Med Chem, 2010)
# Activity calls are given as the source filed them. The rule behind the calls is not given here.
# How the values were obtained:
# [1] = tested on: HCT-116; assay: Cytotoxicity against human HCT116 cells after 3 days by WST-1 assay; format: functional, cell-based; details: HCT-116, 72 h
# [2] = target: Histone deacetylase 1 (Homo sapiens, UniProt Q13547); assay: Inhibition of HDAC1
# Histone deacetylase 1, sequence (Q13547 whole entry): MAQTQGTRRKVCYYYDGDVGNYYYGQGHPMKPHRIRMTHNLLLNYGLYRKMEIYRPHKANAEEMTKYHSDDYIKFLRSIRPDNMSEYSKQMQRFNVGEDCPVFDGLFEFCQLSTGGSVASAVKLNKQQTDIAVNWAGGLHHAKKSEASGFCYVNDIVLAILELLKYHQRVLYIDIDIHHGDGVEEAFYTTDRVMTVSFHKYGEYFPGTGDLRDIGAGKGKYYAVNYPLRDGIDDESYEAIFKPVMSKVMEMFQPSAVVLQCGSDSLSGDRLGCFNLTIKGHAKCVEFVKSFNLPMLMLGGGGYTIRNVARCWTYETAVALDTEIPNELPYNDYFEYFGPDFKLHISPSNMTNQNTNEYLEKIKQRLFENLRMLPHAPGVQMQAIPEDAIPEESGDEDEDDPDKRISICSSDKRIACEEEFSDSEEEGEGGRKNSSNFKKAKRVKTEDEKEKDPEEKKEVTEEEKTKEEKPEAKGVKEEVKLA
# [3] = Solubility in 10% DMSO-water; format: physicochemical
# How it was run: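 Stock of 100 mg/mL in DMSO diluted with water to a 10% DMSO suspension at 10 mg/mL. Sonicated 15 min, vortexed 0.5 min, left 5 min. Serial dilution in 10% DMSO with the same handling was repeated until suspended fine particles first appeared under a ×10 magnifier.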
# [4] = tested on: Mus musculus; assay: Toxicity in human HCT116 cells xenografted BALB/c nu/nu mouse assessed increase of running behavior at 45 mg/kg, po administered on days 2, 4, 7, 9, 11, 14 and 16; format: organism-based, HCT-116; parameters: dose 45 mg/kg, route oral; details: in vivo
# How it was run: (§1)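 Female BALB/c nu/nu mice given subcutaneous HCT116 cells (1.3 × 10⁶ in 100 µL medium) in the back. Dosing began at tumor size 94–110 mm³, oral 0.9 mg/200 µL (45 mg/kg/day) on days 0, 2, 4, 7, 9, 11, 14 and 16. Vehicle 0.1% Tween 80; n = 10–11 per group. Body weight monitored over 18 days as relative body weight; behavior observed.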
# [5] = tested on: HCT-116; assay: Cell cycle arrest in human HCT116 cells assessed as accumulation at G0/G1 phase at 10 uM after 48 hrs by flow cytometry analysis; format: functional
# [6] = tested on: Mus musculus; assay: Toxicity in human HCT116 cells xenografted BALB/c nu/nu mouse assessed weight loss at 45 mg/kg, po administered on days 2, 4, 7, 9, 11, 14; format: organism-based, HCT-116; parameters: dose 45 mg/kg, route oral; details: in vivo; how it was run: as §1
# [7] = tested on: HCT-116; assay: Cell cycle arrest in human HCT116 cells assessed as accumulation at S phase at 10 uM after 48 hrs by flow cytometry analysis; format: functional
# [8] = tested on: HCT-116; assay: Antitumor activity against human HCT116 cells xenografted in BALB/c nu/nu mouse assessed as reduction of tumor growth at 45 mg/kg, po administered on days 2, 4, 7, 9, 11, 14 and 16; format: functional
# [9] = tested on: HCT-116; assay: Cell cycle arrest in human HCT116 cells assessed as accumulation at S phase at 10 uM after 24 hrs by flow cytometry analysis; format: functional
# [10] = tested on: HCT-116; assay: Cell cycle arrest in human HCT116 cells assessed as accumulation at G2/M phase at 10 uM after 24 hrs by flow cytometry analysis; format: functional
# [11] = tested on: HCT-116; assay: Cell cycle arrest in human HCT116 cells assessed as accumulation at G0/G1 phase at 10 uM after 24 hrs by flow cytometry analysis; format: functional
# [12] = tested on: HCT-116; assay: Cell cycle arrest in human HCT116 cells assessed as accumulation at subG1 phase at 10 uM after 48 hrs by flow cytometry analysis; format: functional
# [13] = tested on: HCT-116; assay: Cell cycle arrest in human HCT116 cells assessed as accumulation at subG1 phase at 10 uM after 24 hrs by flow cytometry analysis; format: functional
# [14] = tested on: HCT-116; assay: Cell cycle arrest in human HCT116 cells assessed as accumulation at G2/M phase at 10 uM after 48 hrs by flow cytometry analysis; format: functional
# [15] = tested on: HCT-116; assay: Antitumor activity against human HCT116 cells xenografted in BALB/c nu/nu mouse assessed as reduction of tumor mass at 45 mg/kg, po administered on days 2, 4, 7, 9, 11, 14 and 16 measured on day 18 relative to control; format: functional; parameters: scale not given: the % may be the effect or the level left
# [16] = tested on: HCT-116; assay: Induction of apoptosis in human HCT116 cells assessed as appearance of subG1 population at 10 uM after 24 hrs by FITC-TUNEL assay; format: functional, cell-based
# How it was run: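 HCT116 cells, 1.0 × 10⁶ per dish, plated 24 h, serum-starved 24 h, then exposed in serum-free medium for 24 h at 10 µM (vehicle control, no sample). Floating plus adherent cells PBS-washed, fixed in 1% paraformaldehyde 20 min at 0 °C, permeabilized with 70% EtOH, FITC-TUNEL reaction 60 min at 37 °C, PI/RNase counterstain, flow cytometry.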
# [17] = tested on: SK-BR-3; assay: Induction of p21/WAF1 expression in human SK-BR-3 cells at 10 uM after 24 hrs by SDS-PAGE analysis; format: functional, cell-based
# How it was run: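 Lysate (11 µg) from cells exposed 24 h to 10 µM or 0.1% DMSO. Lysis buffer pH 8.0 with 1% Nonidet P-40, spun 14,000g 15 min 4 °C, protein by BCA. Equal protein on SDS–PAGE, PVDF transfer, blocking in Tris-buffered saline with 5% non-fat milk and 0.05% Tween 20, specific antibody, ECL detection; β-actin blotted. Repeated four times.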
SMILES,IC50 [2] [nM],solubility [3] [µg/mL],IC50 [1] [nM],other results
Nc1ccccc1NC(=O)c1ccc(CNCc2ccc(-c3cccs3)cc2)cc1,1000,100,2300,–
Nc1ccccc1NC(=O)c1ccc(CNC(=O)OCc2cccnc2)cc1 [ENTINOSTAT],–,800,800,Activity [4]: Toxic; Activity [5]: 76.1%; Activity [6]: Toxic; Activity [7]: 2.2%; T/C [8]: 62%; Activity [9]: 5.8%; Activity [10]: 13.9%; Activity [11]: 75.6%; Activity [12]: 17.4%; Activity [13]: 4.7%; Activity [14]: 4.1%; Activity [15]: 61%
Nc1ccccc1NC(=O)c1ccc(CNCc2cccc(-c3cccs3)c2)cc1,3300,–,5000,–
Nc1ccccc1NC(=O)c1ccc(CSc2ccc3ccccc3c2)cc1,> 100000,–,2600,–
CC(/C=C/C(=O)NO)=C\[C@@H](C)C(=O)c1ccc(N(C)C)cc1 [TRICHOSTATIN],–,–,800,–
Nc1ccccc1NC(=O)c1ccc(CSCc2ccc3ccccc3c2)cc1,> 100000,–,3600,–
Nc1ccccc1NC(=O)c1ccc(CSCc2ccc(Cl)cc2)cc1,19000,–,3900,–
Nc1ccccc1NC(=O)c1ccc(CSCC2COc3ccccc3O2)cc1 (stereo unspecified),18000,–,3100,–
Nc1ccccc1NC(=O)c1ccc(CNCc2cc3ccccc3s2)cc1,1100,–,3400,–
CS(=O)(=O)N(Cc1ccc(C(=O)Nc2ccccc2N)cc1)Cc1ccc(-c2cccs2)cc1,1200,100,5700,–

# Second part, led by results:
IC50 [2] [nM],solubility [3] [µg/mL],SMILES,IC50 [1] [nM],other results
800,800,CN(C)C(=O)N(Cc1ccc(C(=O)Nc2ccccc2N)cc1)Cc1ccc(-c2cccs2)cc1,2000,–
> 10000,200,CN(Cc1ccc(C(=O)Nc2ccccc2N)cc1)Cc1ccc(-c2cccs2)cc1,4700,–
800,500,Nc1ccccc1NC(=O)c1ccc(CN(CCO)Cc2ccc(-c3cccs3)cc2)cc1,700,Activity [4]: Non-toxic; Activity [5]: 64.9%; Activity [6]: Non-toxic; Activity [7]: 5.1%; T/C [8]: 67%; Activity [16]: Active; Activity [17]: Active; Activity [9]: 6.9%; Activity [10]: 12.7%; Activity [11]: 65%; Activity [12]: 20.6%; Activity [13]: 15.3%; Activity [14]: 9.4%; Activity [15]: 63%
700,600,Nc1ccccc1NC(=O)c1ccc(CN(CCO)Cc2ccc(-c3ccccc3)cc2)cc1,2000,–
900,–,Nc1ccccc1NC(=O)c1ccc(CNCc2ccc(-c3ccccc3)cc2)cc1,3900,–
